# An excerpt weighted towards active compounds, which were near 3.5% of everything screened.
# MrgX1 ag: human MrgX1 receptor agonism, primary screen; AID 588627; MrgX1-HEK293 cells, Fluo-4 calcium fluorescence, agonist mode; stronger effect = higher value; B-score at 10 µM; actives 0.44% (n = 310,000); Q96LB2;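 active means calcium response B-score plate-corrected fluorescence ratio at least 3 library SD, with starting fluorescence B-score inside 5 SD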
# Target sequence (Q96LB2 whole entry, looked up): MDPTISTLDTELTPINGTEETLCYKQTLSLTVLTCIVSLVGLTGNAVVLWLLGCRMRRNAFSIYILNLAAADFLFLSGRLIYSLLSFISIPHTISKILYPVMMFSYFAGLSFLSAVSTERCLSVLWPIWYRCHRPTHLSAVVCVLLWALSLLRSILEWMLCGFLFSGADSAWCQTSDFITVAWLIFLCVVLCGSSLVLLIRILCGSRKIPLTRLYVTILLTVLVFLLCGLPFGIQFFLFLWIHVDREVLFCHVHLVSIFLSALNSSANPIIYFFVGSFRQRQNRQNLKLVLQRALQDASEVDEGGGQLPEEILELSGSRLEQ
#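 System: HEK293 cells stably expressing human MrgX1 receptor; Dosing: test compound in the initial addition of three; Schedule: overnight plating, then 30 min 37 °C plus 30 min room-temperature dye loading; Detection: kinetic calcium dye fluorescence, Fluo-4 NW; Controls: per-plate positive and negative controls for Z′ factor.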
# MrgX1 PAM: human MrgX1 positive allosteric modulation, primary screen; B-score at 10 µM; MrgX1-HEK293, Fluo-4 calcium flux, FDSS; stronger effect = higher value; Q96LB2; actives 0.63% (n = 310,000);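 active means plate-corrected calcium response at least 3 library SD above typical, normal starting fluorescence, not activating the receptor alone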;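 further: compound read alongside a low EC10 to EC30 dose of BAM8-22 agonist; peak minus trough fluorescence over baseline measured at the second addition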
# RGS4 block: inhibitors of human RGS4. P49798. B-score at 10 µM. actives 0.45% (n = 310,000). HEK293 M3R/RGS4 inducible, Fluo-4 calcium flux; stronger effect = higher value; triggered by carbachol at its EC20;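 active means B-score, a plate-corrected calcium signal, over three deviations above library mean, with baseline fluorescence within five deviations of library mean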;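 further: RGS4 expression induced by doxycycline in cells with stable M3 receptor; B-score is computed from the integrated fluorescence ratio over baseline after carbachol; higher B-score means a larger calcium signal and so more RGS4 inhibition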
# Target sequence (P49798 whole entry, looked up): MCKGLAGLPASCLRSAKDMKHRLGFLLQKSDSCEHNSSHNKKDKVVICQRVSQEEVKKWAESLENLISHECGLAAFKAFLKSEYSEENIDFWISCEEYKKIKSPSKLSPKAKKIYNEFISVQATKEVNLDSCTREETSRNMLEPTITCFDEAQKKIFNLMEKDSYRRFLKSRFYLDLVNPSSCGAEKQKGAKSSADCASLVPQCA
# MrgX1 antag: blocks BAM8-22 activation of human MrgX1 receptor | MRGX1-HEK293 calcium flux, Fluo-4, BAM8-22 antagonism; stronger effect = lower value | B-score at 10 µM | actives 1.3% (n = 310,000);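 active means calcium-response B-score plate-corrected more than 3 library SD below zero, starting fluorescence within 5 deviations, no agonist response on first addition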;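 further: peak minus trough fluorescence over baseline after final BAM8-22 challenge near maximal dose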
# RGS4 pot: potentiators or activators of RGS4; HEK293 M3R/inducible RGS4, carbachol calcium flux Fluo4; stronger effect = lower value; B-score at 10 µM; actives 0.92% (n = 310,000); AID 463111;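 active means B-score of the integrated calcium signal more than 4 SD below the library mean, with starting fluorescence not abnormally high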;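 further: negative B-score means reduced calcium response which marks RGS4 activation or potentiation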
#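 Also added: carbachol at ECmax as muscarinic agonist stimulus; Assay system: HEK293 cells with stable M3R and inducible RGS4; Timing: overnight RGS4 induction, 30 min dye load 37 °C, 20 min compound RT; Measured by: Fluo4-AM (2 µM) calcium-flux fluorescence, kinetic read.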
# MrgX1 ag confirm: confirmation of human MrgX1 receptor agonists; shares compounds with MrgX1 ag; MrgX1-HEK293, Fluo-4 calcium fluorescence, FDSS; activation, % at 10 µM; actives 78% (n = 600); AID 602412;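 active means calcium signal rise, corrected for plate position, at least 3 library SD high, with starting brightness within 5 such deviations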
# HEK293 Ca flux: MrgX1 antagonist counter-screen hit in parental HEK293 cells; shares compounds with MrgX1 antag; Fluo-4 calcium fluorescence, FDSS; AID 624111; actives 2% (n = 4,000); fluorescence ratio F(max-min)/F0 at 10 µM;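 active means duplicate-averaged calcium fluorescence ratio at least three times the standard deviation of buffer wells, a nonspecific response in parental cells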
# HEK293 Ca counter: MrgX1 allosteric activator counter-screen hit in parental HEK293 cells. actives 0.4% (n = 4,000). parental HEK293 calcium flux, Fluo-4 fluorescence ratio; stronger effect = higher value. fluorescence ratio F(max-min)/F0 at 10 µM. AID 624114. shares compounds with MrgX1 antag;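 active means calcium fluorescence ratio, averaged over duplicates, at least 3 SD of the buffer-well ratio, meaning a nonspecific response in receptor-free cells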;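 further: untransfected parental HEK293 lacking MrgX1 used as counterscreen for MrgX1 allosteric activators; fluorescence change taken during the second addition on a kinetic imager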
# HEK293 Ca cntr2: counter-screen for MrgX1 activators: effect in parental HEK293 cells. shares compounds with MrgX1 antag. AID 624115. actives 8.7% (n = 4,000). Fluo-4 calcium fluorescence (FDSS); stronger effect = higher value. fluorescence ratio F(max-min)/F0 at 10 µM;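 active means calcium fluorescence ratio at least three times the spread of buffer wells, meaning a non-specific response in parental cells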
# Active calls of the source: *; i = inactive; · = no result shown.
SMILES,MrgX1 ag,MrgX1 PAM,RGS4 block,MrgX1 antag,RGS4 pot,MrgX1 ag confirm,HEK293 Ca flux,HEK293 Ca counter,HEK293 Ca cntr2
CC(C)c1cc(C(=O)N2CCCC(N3CCN(c4ccc(F)cc4)CC3)C2)n(C)n1 (stereo unspecified),·,·,i,·,i,·,·,·,·
O=C(C#Cc1ccccc1)c1ccco1,44.2*,i,i,i,i,240.3%*,i,i,i
CC(C)c1ccc(S(=O)(=O)/N=C2\C=C(NS(=O)(=O)c3ccccc3)C(=O)c3ccccc32)cc1,29.7*,i,i,i,-11.1*,i,i,i,i
COc1ccc(N=Cc2c(O)c3ccccc3n2C(C)=O)cc1,61.6*,i,i,i,i,583.2%*,i,i,110*
Cc1ccccc1-c1cc(C(=O)N2CCCC2)c2ccccc2n1,i,i,i,i,i,·,·,·,·
Cc1onc(-c2ccccc2)c1C(=O)NNC(=S)NC(=O)c1ccc(Cl)cc1Cl,180*,i,i,i,i,714.3%*,i,i,115*
COC(=O)c1c(NC(=O)CN2C(=O)NC3(CCc4ccccc4C3)C2=O)sc2c1CCCCC2 (stereo unspecified),29.1*,i,i,i,i,224.9%*,i,i,75.2*
Cc1ccc2nsnc2c1S(=O)(=O)NCCc1c(C)[nH]c2ccc(F)cc12,i,i,i,i,i,·,·,·,·
O=c1cc(-c2ccc(Cl)cc2)oc(=O)[nH]1,i,i,i,i,i,·,·,·,·
Cc1cc(N2CCOCC2)nc(NCc2ccccc2)n1,66.3*,i,i,i,i,293.9%*,i,i,i
N#Cc1ccc(-c2cccnc2)nc1SCC(=O)c1ccccc1,30.5*,i,i,i,i,196.7%*,i,i,i
O=C(CC(Nc1ccc(F)cc1)c1ccccc1)c1ccccc1 (stereo unspecified),i,i,i,i,i,·,·,·,·
CCN(CC)S(=O)(=O)c1cccc(NC(=O)CN(C)Cc2cccc(OC)c2)c1,i,i,i,i,i,·,·,·,·
O=C(CCNC(=O)c1ccccc1Cl)Nc1nccs1,i,i,i,i,i,·,·,·,·
CC1(C)CC(=O)c2sc(NC(=O)c3ccccc3)nc2C1,i,i,i,i,i,·,·,·,·
Cc1onc(-c2ccccc2)c1C(=O)NNC(=S)NC(=O)/C=C/c1ccccc1,95.1*,i,i,i,i,454.7%*,i,i,72.1*
O=C(NCCc1ccc(F)cc1)c1ccc2c(=O)n3c(nc2c1)CCC3,31.5*,i,i,i,i,217.4%*,i,i,51.6*
COc1cc2ncnc(NCc3ccc(Cl)cc3)c2cc1OC,32.7*,i,i,i,i,136.3%*,i,i,i
Cc1ccc2nc(C)cc(C(=O)OCC(=O)Nc3cccnc3Cl)c2c1,i,i,i,i,i,·,·,·,·
O=C(COC(=O)CSc1ccc2ccccc2c1Br)NC1CC1,i,i,i,i,i,·,·,·,·
Cc1[nH]n(-c2ccccc2)c(=O)c1/C=N/c1nn[nH]n1,i,i,i,i,i,·,·,·,·
O=S(=O)(NCC1(N2CCOCC2)CCCCC1)c1ccc(Cl)cc1C(F)(F)F,87.6*,i,i,i,i,261.2%*,i,i,i
COC(=O)C1=C(CSc2nc3c(cc2C#N)CN(C)CC3)OC(N)=C(C#N)C1c1ccccc1F (stereo unspecified),41.8*,i,i,i,i,265.4%*,i,i,56.6*
O=C(CNCC1CCCCC1)Nc1ccc(OC(F)(F)F)cc1,106*,i,i,i,i,416.5%*,i,i,52.1*
Cc1oc2cc(O)ccc2c(=O)c1-c1nncn1-c1ccccc1,29.8*,i,i,i,i,i,i,i,i
SMILES,MrgX1 ag,MrgX1 PAM,RGS4 block,MrgX1 antag,RGS4 pot,MrgX1 ag confirm,HEK293 Ca flux,HEK293 Ca counter,HEK293 Ca cntr2
CCC(NS(=O)(=O)c1ccc2c(c1)NC(=O)C(C)C(=O)N2)c1cccs1 (stereo unspecified),i,i,i,i,i,·,·,·,·
CCN(CC)CCCOc1ccc(Cl)c(Cl)c1,107*,i,i,i,i,i,i,i,i
C[N+](C)(C)CCOC(N)=O,118*,i,·,i,·,546.8%*,i,i,112*
Cc1ccc(S(=O)(=O)Nc2ccc3c(c2)nc2n3CCN(Cc3ccccc3)C2)cc1,34*,i,i,i,i,i,i,i,i
COc1cc(OC)cc(C(=O)NC(=S)NNC(=O)Cc2cccs2)c1,72.1*,i,i,i,i,534.8%*,i,i,102*
CCOC(=O)C1=C(C)N=c2s/c(=C/c3cccc(OCC(=O)O)c3)c(=O)n2C1c1ccc(F)cc1 (stereo unspecified),i,i,i,i,i,·,·,·,·
CCCCCCCCCCCCCCCC(=O)OC(CC(=O)O)C[N+](C)(C)C (stereo unspecified),i,i,·,i,·,·,·,·,·
Cc1nc(SCC(=O)Nc2ccc3c(c2)OCO3)c(C#N)c2c1CCCC2,i,i,i,i,i,·,·,·,·
COc1ccccc1Oc1ccnc2cc(Cl)ccc12,30.1*,i,i,i,i,102.7%*,i,i,i
COC(=O)c1ccc(NC(=O)Cn2nnc(-c3cccs3)n2)cc1,i,i,i,i,i,·,·,·,·
CCOC(=O)Cn1c(CCC(=O)O)ccc1-c1ccc(F)cc1,44.9*,i,i,i,i,169.6%*,i,i,i
NNC(=O)c1[nH]c2ccc([N+](=O)[O-])cc2c1-c1ccccc1,i,i,i,i,i,·,·,·,·
C/C(=N\OCc1nc2ccccc2c(=O)n1/N=C/c1cc(C)cc([N+](=O)[O-])c1O)c1ccccc1,i,i,i,i,i,·,·,·,·
CC1(c2ccc([N+](=O)[O-])c(CS(=O)(=O)c3ccccc3)c2)OCCO1,i,i,i,i,i,·,·,·,·
CCOC(=O)CNc1nc(-c2ccncc2)nc2ccccc12,56.3*,i,·,i,·,235.6%*,i,i,46.6*

# Screens deposited in PubChem by Johns Hopkins Ion Channel Center.
